Several values for one entry are separate records, joined by “and”; a condition that tells them apart may be missing. Equal values may be shown once. Entries after “also recorded” stand apart in the source; their conditions may differ.
Assays:
L-type calcium channel = experiment: Lead Profiling Screen; assay type: binding; conditions: significant interaction
[1] = test system: voltage-gated sodium channel; experiment: Lead Profiling Screen; assay type: binding; conditions: significant interaction
Dopamine D2S receptor = Dopamine D2S receptor (Homo sapiens, UniProt P14416); experiment: Lead Profiling Screen; assay type: binding; conditions: significant interaction
Sequence of Dopamine D2S receptor (P14416 1-414 isoform P14416-2): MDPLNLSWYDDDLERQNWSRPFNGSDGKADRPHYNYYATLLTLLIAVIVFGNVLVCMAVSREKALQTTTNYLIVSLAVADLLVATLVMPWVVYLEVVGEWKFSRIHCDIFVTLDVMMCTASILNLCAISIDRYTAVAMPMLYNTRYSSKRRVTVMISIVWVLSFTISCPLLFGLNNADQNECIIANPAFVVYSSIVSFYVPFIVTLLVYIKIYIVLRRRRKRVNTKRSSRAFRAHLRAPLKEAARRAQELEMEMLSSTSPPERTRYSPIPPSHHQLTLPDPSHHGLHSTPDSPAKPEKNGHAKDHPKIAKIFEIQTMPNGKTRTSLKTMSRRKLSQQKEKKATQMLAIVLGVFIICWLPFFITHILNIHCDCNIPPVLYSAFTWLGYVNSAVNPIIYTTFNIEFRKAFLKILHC

Dopamine D4.2 receptor = Dopamine D4.2 receptor (Homo sapiens, UniProt P21917, DEL265-296); experiment: Lead Profiling Screen; assay type: binding; conditions: significant interaction
hERG = hERG (Homo sapiens, UniProt Q12809); experiment: Lead Profiling Screen; assay type: binding; conditions: among 58 GPCRs, ion channels and transporters
Sequence of hERG (Q12809 whole entry): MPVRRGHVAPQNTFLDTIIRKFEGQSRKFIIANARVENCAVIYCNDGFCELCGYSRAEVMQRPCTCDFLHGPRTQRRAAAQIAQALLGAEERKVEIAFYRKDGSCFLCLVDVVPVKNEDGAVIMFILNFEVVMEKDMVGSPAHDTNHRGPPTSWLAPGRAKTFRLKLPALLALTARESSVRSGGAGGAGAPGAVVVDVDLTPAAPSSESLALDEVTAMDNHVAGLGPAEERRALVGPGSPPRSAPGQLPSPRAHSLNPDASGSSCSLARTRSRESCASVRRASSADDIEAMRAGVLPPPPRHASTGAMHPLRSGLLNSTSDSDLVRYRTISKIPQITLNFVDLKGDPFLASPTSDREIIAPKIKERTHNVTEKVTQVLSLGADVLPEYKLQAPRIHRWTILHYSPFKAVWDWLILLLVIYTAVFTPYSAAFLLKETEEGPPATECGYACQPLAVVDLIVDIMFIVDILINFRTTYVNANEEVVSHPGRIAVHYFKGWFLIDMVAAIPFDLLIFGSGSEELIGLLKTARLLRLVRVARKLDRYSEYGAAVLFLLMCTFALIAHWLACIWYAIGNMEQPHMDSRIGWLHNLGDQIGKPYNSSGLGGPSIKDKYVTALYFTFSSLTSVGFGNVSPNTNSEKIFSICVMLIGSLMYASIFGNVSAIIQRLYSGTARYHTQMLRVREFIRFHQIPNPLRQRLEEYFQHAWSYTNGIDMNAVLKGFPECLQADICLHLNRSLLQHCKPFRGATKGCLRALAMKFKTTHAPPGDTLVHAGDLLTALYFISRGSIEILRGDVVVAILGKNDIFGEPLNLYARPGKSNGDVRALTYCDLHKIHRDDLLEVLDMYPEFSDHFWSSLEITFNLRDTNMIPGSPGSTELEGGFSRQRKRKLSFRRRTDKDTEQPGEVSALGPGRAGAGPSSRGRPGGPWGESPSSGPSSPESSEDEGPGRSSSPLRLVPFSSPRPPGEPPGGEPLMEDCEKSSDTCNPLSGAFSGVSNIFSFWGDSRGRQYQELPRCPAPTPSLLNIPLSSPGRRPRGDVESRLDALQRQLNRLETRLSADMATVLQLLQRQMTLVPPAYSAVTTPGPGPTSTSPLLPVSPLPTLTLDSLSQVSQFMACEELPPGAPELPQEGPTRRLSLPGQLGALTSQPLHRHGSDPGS

[2] = CNS distribution study in mice; assay type: in vivo, mouse; conditions: average of four mice
[3] = Protein binding in plasma; conditions: mouse
[4] = Protein binding in plasma; conditions: human
Kir7.1-WT = Kir7.1-WT (Homo sapiens, UniProt O60928); experiment: Whole-cell patch clamp, Kir7.1-WT; assay type: cell-based; conditions: read-out: Kir7.1-WT IC50, -120 mV
Sequence of Kir7.1-WT (O60928 whole entry, the tested form may be a part): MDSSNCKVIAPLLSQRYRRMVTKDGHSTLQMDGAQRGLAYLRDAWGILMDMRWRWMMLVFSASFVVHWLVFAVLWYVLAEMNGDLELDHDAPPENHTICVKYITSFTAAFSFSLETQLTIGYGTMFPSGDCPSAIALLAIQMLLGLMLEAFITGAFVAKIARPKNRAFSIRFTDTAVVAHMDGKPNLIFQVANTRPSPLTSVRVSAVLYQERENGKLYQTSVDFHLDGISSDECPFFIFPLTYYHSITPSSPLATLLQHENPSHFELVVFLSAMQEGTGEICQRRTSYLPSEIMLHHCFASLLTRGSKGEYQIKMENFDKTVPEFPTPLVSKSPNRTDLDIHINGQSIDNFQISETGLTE
Outline: (§1)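 Human Kir7.1 (WT or mutant) was transiently co-transfected with EGFP into HEK-293T cells, which were replated next day on poly-L-lysine coverslips. Whole-cell clamp used bath 5 mM KCl, pH 7.4, and pipette 135 mM KCl, pH 7.3. Cells were held at −75 mV, stepped 500 ms to −120 mV, then ramped to 120 mV, every 5 s. Increasing test-compound doses were superfused, then BaCl₂ block; current read at −120 mV; variable-slope Hill fit, mean of n = 5.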

Kir7.1 E149Q/M125R = Kir7.1 E149Q/M125R (Homo sapiens, UniProt O60928, E149Q/M125R); experiment: Whole-cell patch clamp, Kir7.1 E149Q/M125R mutant; assay type: cell-based; conditions: -120 mV
Sequence of Kir7.1 E149Q/M125R (O60928 whole entry M125R/E149Q): as the sequence (O60928 whole entry, the tested form may be a part) above, with M125R, E149Q counted along it
Outline: as §1

Kir7.1-WT-A150S = Kir7.1-WT-A150S (Homo sapiens, UniProt O60928, A150S); experiment: Whole-cell patch clamp, Kir7.1-WT-A150S mutant; assay type: cell-based; conditions: -120 mV
Sequence of Kir7.1-WT-A150S (O60928 whole entry A150S): as the sequence (O60928 whole entry, the tested form may be a part) above, with A150S counted along it
Outline: as §1

Kir7.1 pore mutants [5] = target: Kir7.1 pore mutants (Homo sapiens, UniProt O60928, A161S); assay type: cell-based; conditions: 3 µM, -120 mV
Sequence of Kir7.1 pore mutants (Homo sapiens, UniProt O60928, A161S) (O60928 whole entry A161S): as the sequence (O60928 whole entry, the tested form may be a part) above, with A161S counted along it
Outline: (§2)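 Single pore-lining residues were mutated on a WT or M125R Kir7.1 background and expressed transiently with EGFP in HEK-293T cells. The whole-cell step-ramp protocol from a −75 mV holding potential was used, with test compound at 3 µM. Read-out was % inhibition of current at −120 mV, mean ± SEM, tested against the respective parent channel (P < 0.05).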

Kir7.1 pore mutants [6] = assay type: cell-based, human; conditions: 3 µM, -120 mV
Outline: as §2

[7] = plasma

| Radioligand displacement, L-type calcium channel (L-type calcium channel) [%] | Radioligand displacement, voltage-gated sodium channel [1] [%] | Radioligand displacement, Dopamine D2S receptor (Dopamine D2S receptor) [%] | Radioligand displacement, Dopamine D4.2 receptor (Dopamine D4.2 receptor) [%] | brain concentration [2] [ng/g] | fraction unbound [3] | fraction unbound [4] | SMILES | Ancillary pharmacology, hERG (hERG) | IC50 (Kir7.1-WT) | Effect of mutation E149Q/M125R on sensitivity (Kir7.1 E149Q/M125R; 3 µM) | IC50 (Kir7.1 E149Q/M125R; read-out: Kir7.1-M125R-E149Q IC50, patch clamp) | Effect of mutation A150S on inhibition (Kir7.1-WT-A150S; 3 µM) | IC50 (Kir7.1-WT-A150S; read-out: Kir7.1-WT-A150S IC50, patch clamp) | Effect of mutation A161S on Kir7.1 inhibition (Kir7.1 pore mutants [5]) | Effect of double mutation E149Q and A150S on sensitivity (Kir7.1 pore mutants [6]) | Effect of mutation E149D on block (Kir7.1 pore mutants [6]) | PPB (%Fu) Rat [7] [%] |
| --- | --- | --- | --- | --- | --- | --- | --- | --- | --- | --- | --- | --- | --- | --- | --- | --- | --- |
| > 50 | > 50 | > 50 | > 50 | 323.9 | 0.114 | 0.01 | CC(C)OC(=O)NC1CCN(Cc2cc(Cl)c3cccnc3c2O)CC1 [Compound 19, iso-Propyl (1-((5-chloro-8-hydroxyquinolin-7-yl)methyl)piperidin-4-yl)carbamate] | clean ancillary pharmacology | – | – | – | – | – | – | – | – | – |
| – | – | – | – | – | – | – | Oc1c(CN2CCC(Cc3ccccc3)CC2)cc(Cl)c2cccnc12 [VU714] | – | 1.4 µM and ~2 µM | partial, albeit significant (P<0.05), loss of sensitivity | 18.1 µM and ~18 µM | partial loss of inhibition | 6.9 µM and ~7 µM | no effect | additive loss of VU714 sensitivity; also recorded: virtually eliminated block of the channel | no effect on block | 1.8 |
